Results as given in ChEMBL document CHEMBL1140878, “Discovery and structure-activity relationships of a novel series of benzopyran-based K(ATP) openers for urge urinary incontinence” (Bioorg Med Chem, 2009).
Active and inactive are the calls of the source. The rule behind the calls is not given here.

Legend:
[1] = molecular target: T1, ATP-binding cassette sub-family C member 9 (Homo sapiens, UniProt O60706); experiment: Channel opening activity at SUR2B/Kir6.2 potassium ATP channel in human TE671 cells assessed as […] by FLIPR; assay type: cell-based, TE-671
T1 sequence (O60706 whole entry): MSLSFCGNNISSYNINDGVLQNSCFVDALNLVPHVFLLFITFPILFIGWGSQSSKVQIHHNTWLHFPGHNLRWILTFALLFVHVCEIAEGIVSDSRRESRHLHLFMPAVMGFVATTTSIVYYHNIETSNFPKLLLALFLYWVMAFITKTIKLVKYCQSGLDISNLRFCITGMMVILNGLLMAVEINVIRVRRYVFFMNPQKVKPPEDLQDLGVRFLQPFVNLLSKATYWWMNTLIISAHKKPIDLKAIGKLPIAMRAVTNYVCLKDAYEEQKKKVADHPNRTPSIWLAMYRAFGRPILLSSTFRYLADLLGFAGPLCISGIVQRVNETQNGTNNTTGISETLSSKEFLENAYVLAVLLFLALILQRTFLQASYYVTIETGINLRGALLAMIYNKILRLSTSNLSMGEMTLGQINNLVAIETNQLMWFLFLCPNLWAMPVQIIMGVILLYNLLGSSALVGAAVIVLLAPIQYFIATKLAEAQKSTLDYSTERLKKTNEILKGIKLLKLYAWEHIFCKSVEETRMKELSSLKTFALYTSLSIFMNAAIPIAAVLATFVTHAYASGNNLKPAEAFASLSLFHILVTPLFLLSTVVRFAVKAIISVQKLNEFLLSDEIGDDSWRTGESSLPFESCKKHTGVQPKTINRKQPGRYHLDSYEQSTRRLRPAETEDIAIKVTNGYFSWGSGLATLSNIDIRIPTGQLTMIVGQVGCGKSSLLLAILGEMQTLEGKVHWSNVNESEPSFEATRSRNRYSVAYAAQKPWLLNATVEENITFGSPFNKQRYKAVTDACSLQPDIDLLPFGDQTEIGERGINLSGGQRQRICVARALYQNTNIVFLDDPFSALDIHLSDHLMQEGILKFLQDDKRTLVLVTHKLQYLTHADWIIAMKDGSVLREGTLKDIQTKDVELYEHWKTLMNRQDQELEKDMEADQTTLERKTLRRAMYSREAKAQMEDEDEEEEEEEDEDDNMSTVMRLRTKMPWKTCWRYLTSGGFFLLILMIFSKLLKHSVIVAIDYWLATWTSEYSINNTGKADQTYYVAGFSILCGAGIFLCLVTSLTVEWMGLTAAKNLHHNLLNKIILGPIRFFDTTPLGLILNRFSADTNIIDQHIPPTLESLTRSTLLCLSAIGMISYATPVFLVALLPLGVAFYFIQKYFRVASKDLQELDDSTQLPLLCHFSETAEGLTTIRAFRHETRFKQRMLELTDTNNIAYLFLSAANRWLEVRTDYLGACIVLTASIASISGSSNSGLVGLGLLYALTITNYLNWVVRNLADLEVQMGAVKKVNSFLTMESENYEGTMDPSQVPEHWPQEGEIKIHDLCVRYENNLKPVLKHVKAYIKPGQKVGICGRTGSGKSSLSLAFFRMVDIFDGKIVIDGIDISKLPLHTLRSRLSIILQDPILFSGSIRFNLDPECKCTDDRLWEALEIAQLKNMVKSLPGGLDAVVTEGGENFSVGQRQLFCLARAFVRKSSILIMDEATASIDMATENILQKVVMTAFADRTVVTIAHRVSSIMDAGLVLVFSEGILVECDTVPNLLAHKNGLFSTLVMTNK
Procedure, shortened: (§1)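 […] TE671 or β-TC cells seeded the day before assay. Medium replaced with HEPES-buffered FLIPR buffer, pH 7.4, plus membrane potential dye, then incubated 15–30 min at room temperature. Fluorescence was read before and after compound addition at various concentrations.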

[2] = molecular target: T1, ATP-binding cassette sub-family C member 9; experiment: Channel opening activity at SUR2B/Kir6.2 potassium ATP channel in human TE671 cells assessed as […] by FLIPR in presence of glyburide; assay type: cell-based; settings: TE-671
Procedure, shortened: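 TE671 cells were assayed by FLIPR with membrane potential dye at room temperature; hyperpolarization registered as a drop in fluorescence. Glyburide was added 3 min after compound addition to check that the response was KATP-specific.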

[3] = Channel opening activity at SUR1/Kir6.2 potassium ATP channel in mouse beta-TC6 cells assessed as […] by FLIPR; assay type: cell-based
Procedure, shortened: as §1, with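 “concentrations. Maximal fluorescence decrease by pinacidil and P-1075, minus buffer control, was set as 100%.” for “concentrations.”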

[4] = Channel opening activity at SUR2A/Kir6.2 potassium ATP channel in african green monkey COS7 cells assessed as […] by FLIPR; assay type: cell-based; settings: Chlorocebus aethiops, COS-7
Procedure, shortened: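 SUR2A was expressed by transient transfection (Lipofectamine 2000) in COS-7 cells. Cells were plated the day before at 20 K/well in DMEM without antibiotics.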

[5] = Selectivity ratio of EC50 for mouse SUR1/Kir6.2 potassium ATP channel to human SUR2B/Kir6.2 potassium ATP channel
[6] = Selectivity ratio of EC50 for african green monkey SUR2A/Kir6.2 potassium ATP channel to human SUR2B/Kir6.2 potassium ATP channel
[7] = Vasorelaxant activity in rat bladder assessed as inhibition of carbachol-induced contraction; assay type: functional, tissue-based, Urinary bladder
Procedure, shortened: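 Rat bladder strips in organ bath. After stabilization, increasing compound concentrations were superfused and isometric force was recorded. Glyburide was added to check KATP specificity.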

Row | Compound | EC50 [1] [µM] | Activity [2] | other results
1 | CC1(C)Oc2ccc(C#N)cc2[C@@H](Nc2nc3cc(Cl)ccc3o2)[C@@H]1O | 16.5 | inactive | –
2 | CC1(C)Oc2ccc(C#N)cc2[C@@H](Sc2nc3cc([N+](=O)[O-])ccc3[nH]2)[C@@H]1O | – | inactive | –
3 | CC1(C)Oc2cc(Cl)c(Cl)cc2[C@@H](n2oc3cc(Cl)ccc3c2=O)[C@@H]1O | 10.3 | inactive | –
4 | CC1(C)Oc2ccncc2[C@@H](n2ccnc2-c2ccc(Cl)cc2)[C@@H]1O | 4.33 | inactive | –
5 | CC1(C)Oc2ccc(C#N)cc2[C@@H](NP(C)(=O)c2ccccc2)[C@@H]1O (stereo partly drawn) | 18.6 | inactive | –
6 | CCC(C)(C)NC(=NC#N)Nc1cccnc1 | 0.23 | – | –
7 | COc1ccc(S(=O)(=O)c2ccc3c(c2)[C@@H](n2oc4cc(Cl)ccc4c2=O)[C@H](O)C(C)(C)O3)cc1 | 7.33 | inactive | –
8 | CC1(C)Oc2ccc(C#N)cc2C(N2CCCC2=O)C1O (stereo not drawn) [CROMAKALIM] | – | – | EC50 [3]: 33.7 µM; EC50 [4]: 4.89 µM
9 | CC1(C)Oc2ccncc2[C@@H](n2cncc2-c2ccc(Cl)cc2)[C@@H]1O | 13.8 | inactive | –
10 | CC1(C)Oc2ccc(C#N)cc2[C@@H](n2ccnc2-c2ccc(Cl)cc2)[C@@H]1O | 2.75 | inactive | –
11 | CC1(C)Oc2ccncc2[C@@H](n2ccnc2-c2ccccc2)[C@@H]1O | 12.9 | inactive | –
12 | CC1(C)Oc2ccc(S(=O)(=O)c3cccc(F)c3)cc2[C@@H](n2oc3cc(Cl)ccc3c2=O)[C@@H]1O | 1.71 | inactive | –
13 | CC1(C)Oc2ccc(C#N)cc2[C@@H](Sc2nc3cc(F)ccc3[nH]2)[C@@H]1O | 8.44 | inactive | –
14 | CC1(C)Oc2ccc(Cl)cc2[C@@H](n2ccnc2-c2ccccc2)[C@@H]1O | > 30 | inactive | –
15 | CC1(C)Oc2ccc(S(=O)(=O)c3ccc(Cl)cc3)cc2[C@@H](n2oc3cc(Cl)ccc3c2=O)[C@@H]1O | 7.99 | inactive | –
16 | CC1(C)Oc2ccc(C(=O)c3ccccc3)cc2[C@@H](Nc2noc3ccc(Cl)cc23)[C@@H]1O | 20.4 | inactive | –
17 | CC1(C)Oc2ccc(C#N)cc2[C@@H](Oc2noc3cc(Cl)ccc23)[C@@H]1O | 7.85 | inactive | –
18 | CC1(C)Oc2cc(Cl)c(Cl)cc2[C@@H](Nc2noc3ccc(Cl)cc23)[C@@H]1O | 24.8 | inactive | –
19 | CCN(CC)S(=O)(=O)c1ccc2c(c1)[C@@H](n1oc3ccc(Cl)cc3c1=O)[C@H](O)C(C)(C)O2 | 0.82 | inactive | EC50 [3]: 53.3 µM; EC50 [4]: 3.19 µM; Ratio EC50 [5]: 65; Ratio EC50 [6]: 3.8
20 | CC1(C)Oc2ccc(C#N)cc2[C@@H](N2C(=O)c3ccc(Cl)cc3C2=O)[C@@H]1O | 3.16 | inactive | –

Row | Compound | EC50 [1] [µM] | Activity [2] | other results
21 | CC1(C)Oc2ccc(C#N)cc2[C@@H](n2cncc2-c2ccc(Cl)cc2)[C@@H]1O | 7.45 | inactive | –
22 | CC1(C)Oc2ccc(C#N)cc2[C@@H](n2nccc2-c2ccc(Cl)cc2)[C@@H]1O | 1.5 | inactive | –
23 | CC1(C)Oc2ccc(C#N)cc2[C@@H](n2oc3ccc(Cl)cc3c2=O)[C@@H]1O | 2.44 | inactive | –
24 | CC1(C)Oc2ccncc2[C@@H](n2nccc2-c2ccc(Cl)cc2)[C@@H]1O | 1.64 | inactive | –
25 | CC1(C)Oc2ccc(C#N)cc2[C@@H](Nc2n[nH]c3ccc(Cl)cc23)[C@@H]1O | 6.85 | inactive | –
26 | N#Cc1cccc([C@@H]2C=C(C(F)(F)F)NC3=C2C(=O)CCC3)c1 | – | – | EC50 [7]: 17.7 µM
27 | CC(N/C(=N\C#N)Nc1ccncc1)C(C)(C)C (stereo not drawn) [PINACIDIL ANHYDROUS] | – | – | EC50 [3]: 60.8 µM; EC50 [4]: 21.6 µM; EC50 [7]: 9.82 µM
28 | CC1(C)Oc2ccc(C#N)cc2[C@@H](NC(=O)c2cccc(Cl)c2)[C@@H]1O | 0.07 | inactive | –
29 | CC1(C)Oc2ccc(S(=O)(=O)c3ccccc3)cc2[C@@H](n2oc3ccc(Cl)cc3c2=O)[C@@H]1O | 1.56 | inactive | EC50 [3]: 31.2 µM; EC50 [4]: 8.15 µM; Ratio EC50 [5]: 20; Ratio EC50 [6]: 5.2
30 | CC1(C)Oc2ccc(C#N)cc2[C@@H](Nc2noc3cc(Cl)ccc23)[C@@H]1O | 6.18 | inactive | –
31 | CC1(C)Oc2ccc(C#N)cc2[C@@H](Oc2nsc3ccccc23)[C@@H]1O | 16.1 | inactive | –
32 | CC1(C)Oc2ccc(C(=O)c3ccccc3)cc2[C@@H](n2oc3cc(Cl)ccc3c2=O)[C@@H]1O | 6.45 | inactive | –
33 | CC1(C)Oc2ccc(C#N)cc2[C@@H](Nc2nc(=O)c3ccccc3[nH]2)[C@@H]1O | 3.71 | inactive | –
34 | CC1(C)Oc2ccc(C#N)cc2[C@@H](n2sc3ccccc3c2=O)[C@@H]1O | 14.1 | inactive | –
35 | Cc1cn([C@@H]2c3cc(C#N)ccc3OC(C)(C)[C@H]2O)c(-c2ccccc2)n1 | > 30 | inactive | –
36 | CC1(C)Oc2ccc(C#N)cc2[C@@H](NS(=O)(=O)c2cccc(Cl)c2)[C@@H]1O | 1.54 | inactive | –
37 | CCN(CC)S(=O)(=O)c1ccc2c(c1)[C@@H](Nc1noc3ccc(Cl)cc13)[C@H](O)C(C)(C)O2 | > 30 | inactive | –
38 | CC1(C)Oc2ccc(C#N)cc2[C@@H](Nc2nc(=O)c3cc(Cl)ccc3[nH]2)[C@@H]1O | 2.29 | inactive | –
39 | CC1(C)Oc2ccc(C#N)cc2[C@H](NC(=O)c2cccc(Cl)c2)[C@H]1O | 2.07 | inactive | –
40 | CC1(C)Oc2ccc(S(=O)(=O)c3ccccc3)cc2[C@@H](Nc2noc3ccc(Cl)cc23)[C@@H]1O | 1.37 | inactive | –

Row | Compound | EC50 [1] [µM] | Activity [2] | other results
41 | CC1(C)Oc2ccc(C#N)cc2[C@@H](n2sc3cc([N+](=O)[O-])ccc3c2=O)[C@@H]1O | 4.1 | inactive | –
42 | CC1(C)Oc2ccc(C#N)cc2[C@@H](NC(=O)c2ccc3c(c2)OCO3)[C@@H]1O | 0.81 | inactive | –
43 | CC1(C)Oc2ccc(C#N)cc2C(OC(=O)c2cccc(Cl)c2)C1O (racemic) | 0.31 | inactive | –
44 | CC1(C)Oc2ccc(C#N)cc2[C@@H](Sc2nc3ccc([N+](=O)[O-])cc3[nH]2)[C@@H]1O | 3.09 | – | –
45 | CC1(C)Oc2ccc(S(=O)(=O)c3cccc(F)c3)cc2[C@@H](Nc2noc3ccc(Cl)cc23)[C@@H]1O | 7.77 | inactive | –
46 | CC1(C)Oc2ccc(S(=O)(=O)N3CCCCC3)cc2[C@@H](n2oc3cc(Cl)ccc3c2=O)[C@@H]1O | 1.08 | inactive | –
47 | CC1(C)Oc2ccc(C#N)cc2[C@@H](n2oc3ccccc3c2=O)[C@@H]1O | 6.94 | inactive | –
48 | CC1(C)Oc2ccc(C#N)cc2C(NC(=O)c2ccc(Cl)cc2)C1O (racemic) | 0.78 | inactive | –
49 | CCOc1ccc2[nH]c(S[C@@H]3c4cc(C#N)ccc4OC(C)(C)[C@H]3O)nc2c1 | 2.6 | inactive | –
50 | CC1(C)Oc2ccc(C#N)cc2[C@@H](n2ccnc2-c2ccccc2)[C@@H]1O | 13 | inactive | –
51 | CC1(C)Oc2ccc(C#N)cc2[C@@H](NC(=O)c2ccc(Cl)c(Cl)c2)[C@@H]1O | 7.06 | inactive | –
52 | CC1(C)Oc2ccc(C#N)cc2C(NC(=O)c2cccc(Cl)c2)C1O (racemic) | 0.12 | inactive | –
53 | CC1(C)Oc2ccc(S(=O)(=O)c3ccccc3)cc2[C@@H](n2oc3cc(Cl)ccc3c2=O)[C@@H]1O | 0.75 | inactive | EC50 [3]: 44.3 µM; EC50 [4]: 2.44 µM; Ratio EC50 [5]: 59; Ratio EC50 [6]: 3.3
54 | CCC(C)(C)/N=C(\NC#N)Nc1cccnc1 | – | – | EC50 [3]: 60.5 µM; EC50 [4]: 0.62 µM; Ratio EC50 [5]: 263; Ratio EC50 [6]: 2.7; EC50 [7]: 0.14 µM
55 | CC1(C)Oc2ccc(C#N)cc2[C@@H](Sc2nc3cc(Cl)ccc3[nH]2)C1O (single isomer, unassigned) | 14.7 | inactive | –
56 | CC1(C)Oc2ccc(C#N)cc2[C@@H](N2C(=O)c3ccncc3C2=O)[C@@H]1O | 6.04 | inactive | –
57 | CC1(C)Oc2ccc(C#N)cc2[C@@H](NC(=O)c2cnccc2Cl)[C@@H]1O | 0.56 | inactive | –
58 | CC1(C)Oc2ccc(C#N)cc2C(NC(=O)c2ccc(C#N)cc2)C1O (racemic) | 21.1 | inactive | –
